# ChEMBL document CHEMBL1921735, “Antibacterial optimization of 4-aminothiazolyl analogues of the natural product GE2270 A: identification of the cycloalkylcarboxylic acids” (J Med Chem, 2011)
# pIC50: −log10 of the molar value. Activity calls are given as the source filed them. Unless noted, the calls are words filed in the database; no cut-off is given here.
# How the values were obtained:
# Staphylococcus aureus [1] = experiment: Bacteriostatic activity against Staphylococcus aureus ATCC 01001 infected in thigh of CD1 mouse assessed as prevention of colony formation at 80 mg/kg, po administered 2 hrs post infection measured after 24 hrs; format: functional, organism-based; set-up: dose 80 mg/kg
# In short: (§1)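 Female CD1 mice (21−25 g), made neutropenic with cyclophosphamide ip at 150 mg/kg (day −4) and 100 mg/kg (day −1). Left thigh infected im with 0.05 mL S. aureus ATCC 01001 (7.5 × 10^5 cfu/thigh), grown 16 h at 36 °C in cation-supplemented Mueller Hinton. Treatment given 2 h post-infection, four mice per group. At 12 or 24 h thighs were excised, homogenized in 0.9% NaCl, serially diluted and plated on blood agar for cfu.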
# Staphylococcus aureus [2] = experiment: Bacteriostatic activity against Staphylococcus aureus ATCC 01001 infected in thigh of CD1 mouse assessed as prevention of colony formation at 80 mg/kg, po administered 2 hrs post infection measured after 12 hrs; format: functional, organism-based; set-up: dose 80 mg/kg; in short: as §1
# Staphylococcus aureus [3] = experiment: Antibacterial activity against methicillin-resistant Staphylococcus aureus isolate A4.018 by CLSI M07-A8 method; format: functional
# Streptococcus pyogenes = experiment: Antibacterial activity against Streptococcus pyogenes ATCC BAA-595 by CLSI M07-A8 method; format: functional
# In short: (§2)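 Broth microdilution MIC run per CLSI M07-A8 (2009).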
# Escherichia coli = experiment: Antibacterial activity against Escherichia coli S30 assessed as inhibition of protein synthesis after 2 hrs by luminescence analysis; settings: S30, 2 h
# Enterococcus faecium = experiment: Antibacterial activity against Enterococcus faecium 7130724 by CLSI M07-A8 method; format: functional; in short: as §2
# Streptococcus pneumoniae = experiment: Antibacterial activity against Streptococcus pneumoniae by CLSI M07-A8 method; format: functional, organism-based; in short: as §2
# Enterococcus faecalis [4] = experiment: Antibacterial activity against Enterococcus faecalis ATCC 29212 by CLSI M07-A8 method; format: functional; in short: as §2
# [5] = Volume of distribution at steady state in Sprague-Dawley rat at 1 mg/kg, iv bolus; format: ADME, organism-based; set-up: dose 1 mg/kg, route intravenous; settings: in vivo, read-out: Vdss
# In short: (§3)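 Male Sprague−Dawley rats (220−270 g, ~6−10 weeks) with dual jugular vein cannulae, fasted overnight and for 8 h post-dose, given iv bolus (N = 2 or 3). Blood was collected into K2EDTA tubes and plasma was obtained. Plasma was protein-precipitated with acetonitrile containing glyburide internal standard, then analysed by LC−MS/MS (C18, 0.1% formic acid water/acetonitrile gradient).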
# [6] = Volume of distribution at steady state in Sprague-Dawley rat at 25 mg/kg, iv bolus; format: ADME, organism-based; set-up: dose 25 mg/kg, route intravenous; settings: in vivo, read-out: Vdss; in short: as §3
# [7] = AUC in Sprague-Dawley rat at 1 mg/kg, iv bolus; format: ADME, organism-based; set-up: dose 1 mg/kg, route intravenous; settings: plasma; in short: as §3
# [8] = Chemical stability of the compound in 15% v/v NaOH, 5% PEG-300, 0.9% saline, 55% v/v water at pH 7.2 to 7.8; format: physicochemical; settings: buffer
# [9] = Cmax in Sprague-Dawley rat at 1 mg/kg, iv bolus; format: ADME, organism-based; set-up: dose 1 mg/kg, route intravenous; settings: in vivo; in short: as §3
# Rattus norvegicus [10] = experiment: Cmax in Sprague-Dawley rat at 75 mg/kg, iv bolus; format: ADME, organism-based; set-up: dose 75 mg/kg, route intravenous; settings: in vivo; in short: as §3
# Staphylococcus aureus [11] = experiment: Antibacterial activity against Staphylococcus aureus ATCC 01001 infected in thigh of CD1 mouse assessed as prevention of colony formation at 80 to 320 mg/kg, ip administered 2 hrs post infection measured after 12 hrs; format: functional, organism-based; in short: as §1
# Staphylococcus aureus [12] = experiment: Antibacterial activity against Staphylococcus aureus ATCC 49951 infected in CD1 mouse assessed as protection against bacterial infection administered 5 hrs post infection measured on day 5; format: functional
# In short: (§4)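 Mouse lethal systemic infection: ip injection of 1 × 10^8 cfu/mouse (10−100× minimal lethal dose), E. faecalis in 50% sterile rat fecal extract, S. aureus in 0.9% NaCl. Therapy by tail-vein bolus at several doses, six mice per group. Started immediately for E. faecalis; at 1 and 5 h post-inoculation for S. aureus.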
# Rattus norvegicus [13] = experiment: Dose normalized AUC in Sprague-Dawley rat at 25 mg/kg, iv bolus; format: ADME, organism-based; set-up: dose 25 mg/kg, route intravenous; settings: in vivo; in short: as §3
# Rattus norvegicus [14] = experiment: Dose normalized AUC in Sprague-Dawley rat at 1 mg/kg, iv bolus; format: ADME, organism-based; set-up: dose 1 mg/kg, route intravenous; settings: in vivo; in short: as §3
# Staphylococcus aureus [15] = experiment: Antibacterial activity against Staphylococcus aureus ATCC 01001 infected in thigh of CD1 mouse assessed as prevention of colony formation at 80 to 320 mg/kg, ip administered 2 hrs post infection measured after 24 hrs; format: functional, organism-based; in short: as §1
# [16] = Cmax in Sprague-Dawley rat at 25 mg/kg, iv bolus; format: ADME, organism-based; set-up: dose 25 mg/kg, route intravenous; settings: in vivo; in short: as §3
# [17] = Clearance in Sprague-Dawley rat at 25 mg/kg, iv bolus; format: ADME, organism-based; set-up: dose 25 mg/kg, route intravenous; settings: in vivo; in short: as §3
# [18] = Plasma protein binding in Sprague-Dawley rat; format: ADME, cell-free; settings: read-out: PPB
# In short: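 Rat plasma protein binding was determined in triplicate by rapid equilibrium dialysis. Samples were quantified by LC−MS/MS after acetonitrile precipitation with glyburide internal standard.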
# [19] = Volume of distribution at steady state in Sprague-Dawley rat at 75 mg/kg, iv bolus; format: ADME, organism-based; set-up: dose 75 mg/kg, route intravenous; settings: in vivo, read-out: Vdss; in short: as §3
# Rattus norvegicus [20] = experiment: Dose normalized AUC in Sprague-Dawley rat at 75 mg/kg, iv bolus; format: ADME, organism-based; set-up: dose 75 mg/kg, route intravenous; settings: in vivo; in short: as §3
# Staphylococcus aureus [21] = experiment: Bacteriostatic activity against Staphylococcus aureus ATCC 01001 infected in thigh of CD1 mouse assessed as prevention of colony formation at 80 mg/kg, ip administered 2 hrs post infection measured after 24 hrs; format: functional, organism-based; set-up: dose 80 mg/kg; in short: as §1
# Staphylococcus aureus [22] = experiment: Bacteriostatic activity against Staphylococcus aureus ATCC 01001 infected in thigh of CD1 mouse assessed as prevention of colony formation at 40 mg/kg, ip administered 2 hrs post infection measured after 12 hrs; format: functional, organism-based; set-up: dose 40 mg/kg; in short: as §1
# [23] = Clearance in Sprague-Dawley rat at 75 mg/kg, iv bolus; format: ADME, organism-based; set-up: dose 75 mg/kg, route intravenous; settings: in vivo; in short: as §3
# [24] = AUC in Sprague-Dawley rat at 75 mg/kg, iv bolus; format: ADME, organism-based; set-up: dose 75 mg/kg, route intravenous; settings: plasma; in short: as §3
# Enterococcus faecalis [25] = experiment: Antibacterial activity against Enterococcus faecalis isolate NB04025 infected in CD1 mouse assessed as protection against bacterial infection administered immediately after infection measured on day 5; format: functional; settings: isolate NB04025, 120 h; in short: as §4
# [26] = Oral bioavailability in Sprague-Dawley rat; format: ADME, organism-based; settings: in vivo
# [27] = AUC in Sprague-Dawley rat at 25 mg/kg, iv bolus; format: ADME, organism-based; set-up: dose 25 mg/kg, route intravenous; settings: plasma; in short: as §3
# [28] = Clearance in Sprague-Dawley rat at 1 mg/kg, iv bolus; format: ADME, organism-based; set-up: dose 1 mg/kg, route intravenous; settings: in vivo; in short: as §3
smiles,measurement,setting,value
CC(=O)NC[C@H]1CN(c2ccc(N3CCOCC3)c(F)c2)C(=O)O1,Activity,Staphylococcus aureus [1],Active
same,Activity,Staphylococcus aureus [2],Active
CNC(=O)C[C@@H]1NC(=O)c2csc(n2)-c2ccc(-c3nc(NC(=O)OCCCC(N)=O)cs3)nc2-c2csc(n2)-c2csc(n2)[C@H]([C@@H](O)c2ccccc2)NC(=O)CNC(=O)c2nc(sc2COC)[C@H](C(C)C)NC(=O)c2nc1sc2C,MIC,Staphylococcus aureus [3],0.5 mg/L
same,MIC,Streptococcus pyogenes,> 32 mg/L
same,pIC50,Escherichia coli,5.62
same,MIC,Enterococcus faecium,0.25 mg/L
same,Activity,Streptococcus pneumoniae,Active
same,MIC,Enterococcus faecalis [4],0.25 mg/L
CNC(=O)C[C@@H]1NC(=O)c2csc(n2)-c2ccc(-c3nc(NC(=O)[C@H]4CC[C@H](C(=O)O)CC4)cs3)nc2-c2csc(n2)-c2csc(n2)[C@H]([C@@H](O)c2ccccc2)NC(=O)CNC(=O)c2nc(sc2COC)[C@H](C(C)C)NC(=O)c2nc1sc2C,Vd,[5],< 0.1 L/kg
same,Vd,[6],< 0.1 L/kg
same,AUC,[7],3 µM·h
same,Stability,[8],> 1 weeks
same,MIC,Staphylococcus aureus [3],0.125 mg/L
same,Cmax,[9],5 µM
same,Cmax,Rattus norvegicus [10],> 1000 µM
same,Activity,Staphylococcus aureus [11],Active
same,MIC,Streptococcus pyogenes,4 mg/L
same,ED50,Staphylococcus aureus [12],5.2 mg/kg
same,AUC/dose,Rattus norvegicus [13],13.7 µM·h/mg/kg
same,AUC/dose,Rattus norvegicus [14],3 µM·h/mg/kg
same,Activity,Staphylococcus aureus [15],Active
same,Cmax,[16],320 µM
same,clearance,[17],0.06 L/h/kg
same,fraction unbound,[18],< 0.01
same,Vd,[19],< 0.1 L/kg
same,AUC/dose,Rattus norvegicus [20],38.2 µM·h/mg/kg
same,Activity,Staphylococcus aureus [21],Active
same,Activity,Staphylococcus aureus [22],Active
same,clearance,[23],0.024 L/h/kg
same,AUC,[24],2860 µM·h
same,ED50,Enterococcus faecalis [25],0.6 mg/kg
same,MIC,Enterococcus faecium,0.06 mg/L
same,bioavailability,[26],< 0.1%
same,Activity,Streptococcus pneumoniae,Active
same,MIC,Enterococcus faecalis [4],0.06 mg/L
same,AUC,[27],343 µM·h
same,clearance,[28],0.402 L/h/kg
